Sampled rows, rich in hits. Any-hit rate of the full collection: about 1.3%.
ARFGAP1 inhibitor = rat ARFGAP1 inhibition | Q62848 | Arfgap1-stimulated ARF1 GTP hydrolysis, GDP FP detection | inhibition, % at 16.5 µM | actives 0.26% (n = 360,000) | AID 651572;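 active = inhibition above a per-plate limit, mean inhibition of low control wells plus 3 SD, cut at about 25% in these data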
Target sequence (Q62848 1-136 limits assumed): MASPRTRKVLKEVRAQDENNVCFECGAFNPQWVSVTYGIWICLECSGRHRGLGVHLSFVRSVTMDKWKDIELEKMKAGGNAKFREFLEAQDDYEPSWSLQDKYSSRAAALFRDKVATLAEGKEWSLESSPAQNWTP
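material = rat Arfgap1 catalytic domain, aa 1-136 | also added = human ARF1(Δ1-17)-GTP substrate | compound dosing = one concentration, 16.5 µM, DMSO 1.26% | times = GTP hydrolysis reaction 2 h at 25 °C | measured by = FP, GDP Alexa 633 tracer displaced from anti-GDP antibody, 620/688 nm | evaluation = percent inhibition of Arfgap1-stimulated GTP hydrolysis | replication = single well per compound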
ASAP1 inh = inhibitors of human ASAP1 ArfGAP activity; AID 624377; actives 0.19% (n = 360,000); ASAP1-stimulated ARF1 GTP hydrolysis, GDP FP detection; inhibition, % at 16.5 µM; in the data active = inhibition above about 25%
Casp6 inh = blocks human caspase-6 cleavage activity. P55212. purified caspase-6, Z-VEID-R110 cleavage fluorescence. inhibition, % at 12.5 µM. actives 0.53% (n = 350,000). AID 686996;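 active = mean inhibition across replicates at least about 35%, with every replicate also reaching that limit, limit read from the data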
TDP2 inh = TDP2 (human) inhibition, absorbance primary screen | AID 720702 | recombinant TDP2, T5PNP hydrolysis, p-nitrophenol absorbance 415 nm | actives 0.34% (n = 370,000) | O95551 | inhibition, % at 12.8 µM;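 active = inhibition above the mean of all tested compounds plus 3 SD, set per campaign, cut at about 25% in these data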
Target sequence (O95551 whole entry, looked up): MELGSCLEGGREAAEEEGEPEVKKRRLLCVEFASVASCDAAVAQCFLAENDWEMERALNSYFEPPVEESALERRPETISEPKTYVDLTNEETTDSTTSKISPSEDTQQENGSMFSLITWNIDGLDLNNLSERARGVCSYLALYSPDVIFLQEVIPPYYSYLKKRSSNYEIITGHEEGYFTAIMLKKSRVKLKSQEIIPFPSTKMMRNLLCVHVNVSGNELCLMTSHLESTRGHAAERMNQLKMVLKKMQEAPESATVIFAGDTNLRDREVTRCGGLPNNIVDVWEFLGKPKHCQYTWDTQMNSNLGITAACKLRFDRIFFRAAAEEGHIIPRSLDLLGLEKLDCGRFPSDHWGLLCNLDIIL
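Incubation: 2 h at 37 °C; Test system: recombinant human TDP2; Quantity: enzyme 120 nM; Read-out basis: percent inhibition; Medium: 50 mM Tris-HCl pH 7.5 with Mg2+, KCl, DTT, BSA; Repeats: single replicate; Compound: 12.8 µM single point, 1% DMSO; Signal: epi absorbance; Reagent: 5 mM T5PNP chromogenic substrate; Benchmarks: no-enzyme high, DMSO-plus-enzyme low.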
LEDGF integ inh = blocks HIV-1 LEDGF/p75-dependent DNA integration; TR-FRET IN-LEDGF/p75 DNA integration, Eu/Cy5; inhibition, % at 3.7 µM; actives 0.64% (n = 370,000); AID 743269;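 active = inhibition above the screen-wide mean plus 3 SD, cut at about 13% in these data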;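 also: signal is the Cy5 over europium emission ratio at 671 and 618 nm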
IN multimer up = counter-screen for LEDGF/p75 integration inhibitors: HIV-1 integrase multimerization activators; shares compounds with LEDGF integ inh; TR-FRET HIV-1 integrase multimerization, biochemical; activation, % at 7.7 µM; actives 17% (n = 2,000); in the data active = activation above about 8.9%
TR-FRET interf = optically interferes with TR-FRET readout in LEDGF counter-screen | shares compounds with LEDGF integ inh | AID 1053135 | inhibition, % at 7.7 µM | TR-FRET optical interference counterscreen, HIV-1 IN multimerization | 2,000 tested, under 10 active;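 active = inhibition above the mean over all tested compounds plus 3 SD, which no compound reached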
IN-LEDGF confirm = confirmation of HIV-1 LEDGF/p75-dependent integration inhibitors; shares compounds with LEDGF integ inh; TR-FRET LEDGF/p75-dependent HIV-1 integration, biochemical; inhibition, % at 3.7 µM; actives 36% (n = 2,000); in the data active = inhibition above about 14%
Hits are given with their value; 0 = inactive; - = not tested or not shown.

SMILES	ARFGAP1 inhibitor	ASAP1 inh	Casp6 inh	TDP2 inh	LEDGF integ inh	IN multimer up	TR-FRET interf	IN-LEDGF confirm
O=C(Nc1ccc2nc(-c3cccnc3)[nH]c2c1)c1ccccc1F	0	0	-	0	0	-	-	-
Cc1c2ccccc2c(C)c2c1ccc1ccccc12	0	0	0	0	0	-	-	-
O=C(CN1C(=O)c2ccccc2C1=O)NCc1ccccn1	0	0	-	0	0	-	-	-
O=C1NC(c2ccccc2Br)=N/C1=C\c1ccco1	0	0	0	0	0	-	-	-
Cn1c(N)c(C(=O)COC(=O)c2cc(-c3ccco3)nc3ccccc23)c(=O)n(C)c1=O	0	0	-	0	29	22	0	62
O=C(NC12CC3CC(CC(C3)C1)C2)N1CCN(c2ccccn2)CC1	0	0	0	0	49	0	0	0
CCCc1nc2ccccc2c(C(=O)OCC(=O)Nc2ccc(S(=O)(=O)N3CCOCC3)cc2)c1CC	0	0	-	0	0	-	-	-
COc1cc2c(cc1OC)C(C)N(C(=O)c1cc3c(s1)-c1c(C)cccc1OC3)CC2 (stereo unspecified)	0	0	0	0	0	-	-	-
CSc1ncccc1C(=O)N1CCCC(C(=O)c2ccc3ccccc3c2)C1 (stereo unspecified)	0	0	0	0	15	0	0	0
Nc1cc(OCC(F)(F)F)cc(OCC(F)(F)F)c1	0	0	0	0	0	-	-	-
O=C(CCn1c(=O)c2ccccc2n(Cc2cccnc2)c1=O)NCc1ccc2c(c1)OCO2	0	0	-	0	0	-	-	-
CC(NC(=O)CCC(=O)Nc1ccccc1O)c1ccccc1 (stereo unspecified)	0	0	0	0	0	-	-	-
CCOC(=O)c1c2ccc(OCC(=O)N/N=C/c3ccc(Cl)cc3)cc2n2ccccc12	0	0	-	0	14.1	0	0	0
C=C(C)C(O)Cc1c(OC)ccc(C(=O)/C=C/c2ccc(O)cc2)c1O (stereo unspecified)	0	0	0	0	0	-	-	-
COc1cc(CCCN2CCNC[C@H]2Cc2cccc3ccccc23)cc(OC)c1OC	0	0	0	0	44	0	0	0
C[C@H]1CN([C@@H](C)CO)C(=O)c2cccc(NC(=O)Nc3ccc4c(c3)OCO4)c2O[C@@H]1CN(C)C(=O)Nc1ccc(C(F)(F)F)cc1	-	-	0	-	-	-	-	-
Cc1cc([N+](=O)[O-])ccc1NC(=O)Cc1ccc(F)cc1	0	0	0	0	85	0	0	0
C=CCSc1nc2sc3c(c2c(=O)n1-c1ccc(C)cc1)CCN(C)C3	0	0	0	0	34	0	0	0
N#Cc1c(NC(=O)/C=C/c2ccco2)sc2c1CCCC2	0	0	0	0	0	-	-	-
O=S(=O)(c1ccc2c(c1)N(Cc1ccc(Cl)cc1)C1CCCN21)N1CCOCC1 (stereo unspecified)	0	0	-	0	23	0	0	0
COc1ccc2nc(NCCNC(=S)NCCCN3CCOCC3)c(C#N)cc2c1	0	0	0	0	35.4	0	0	0
CN(c1ccc(OCC(=O)Nc2ccc(S(N)(=O)=O)cc2)cc1)S(=O)(=O)c1ccc(F)cc1	0	0	0	0	0	-	-	-
Cc1cc(NC(=O)/C=C/c2ccco2)ccc1NC(=O)c1ccccc1	0	0	0	0	0	-	-	-
O=C(C[C@H]1CC[C@H]2[C@@H](COC[C@H](O)CN2S(=O)(=O)c2cccc(Cl)c2)O1)NCCCN1CCOCC1	-	-	0	-	-	-	-	-
O=C1CCC(=O)c2ccc3c4c(ccc1c24)CC3	0	0	92	0	44	0	0	0
SMILES	ARFGAP1 inhibitor	ASAP1 inh	Casp6 inh	TDP2 inh	LEDGF integ inh	IN multimer up	TR-FRET interf	IN-LEDGF confirm
O=C(C[C@H]1CC[C@@H]2[C@H](COC[C@H](O)CN2S(=O)(=O)c2ccccc2F)O1)NCc1ccccc1Cl	-	-	0	-	-	-	-	-
COc1ccc(-c2cc3ncc(C(C)=O)c(C)n3n2)cc1	0	0	0	0	25	0	0	0
Cc1ccc(N(C)c2nc(N)nc(N)c2N=O)cc1	0	0	0	0	14	0	0	17
CCn1c(NC(=O)/C=C/c2ccc(F)cc2)nc2ccccc21	0	0	0	0	16	0	0	0
COc1ccc(-c2nn(-c3ccccc3)cc2/C=C2/SC(=S)N(CCC(=O)O)C2=O)c(C)c1	0	0	0	0	0	-	-	-
Cc1ccccc1-n1c(=O)cc(N2CCN(Cc3ccccc3)CC2)[nH]c1=O	0	0	0	0	18	0	0	0
CC1OC(Oc2c(-c3cc(O)c(O)c(O)c3)oc3cc(O)cc(O)c3c2=O)C(O)C(O)C1O (stereo unspecified)	0	0	0	0	38.6	41.1	0	52.7
Cn1nnc(NC(=O)c2ccc([N+](=O)[O-])cc2Cl)n1	0	0	0	0	51	0	0	0
CCN1CCN(C(c2ccccc2)c2nnnn2Cc2ccc3c(c2)OCO3)CC1 (stereo unspecified)	0	0	0	0	25	0	0	0
CCOC(=O)[C@]12CCCC=C1N(Cc1ccc3c(c1)OCO3)C(=O)[C@H](CC(=O)NCc1cccc3ccccc13)C2	0	0	0	0	0	-	-	-
c1coc(-c2nnc3sc(Cc4cccs4)nn23)c1	0	0	-	0	38.2	0	0	17.6
CCOc1ccc(NC(=O)CC(NC(C)=O)c2ccccc2)cc1S(=O)(=O)N1CCCC1 (stereo unspecified)	0	0	0	0	14	0	0	0
COc1cc(C(=O)Nc2nc(C)cc(C)n2)cc(OC)c1OC	0	0	0	0	59	0	0	0
O=C(Cn1c(=O)sc2ccccc21)NCc1ccccn1	0	0	0	0	19	0	0	0
O=C(/C=C/c1ccco1)Nc1ccccc1C(=O)Nc1cccc(C(=O)O)c1	0	0	0	0	25	0	0	19
O=C(C[C@H]1CC[C@@H]2[C@H](COC[C@H](O)CN2C(=O)C2CC2)O1)NCc1ccccc1Cl	-	-	0	-	-	-	-	-
COc1ccccc1NC(C)=O	0	0	-	0	0	-	-	-
CC1(C(=O)Nc2ccc3nc[nH]c3c2)CCN1C(=O)C1(c2ccccc2)CCCC1 (stereo unspecified)	0	0	0	0	24.6	0	0	0
COc1ccc(CC(=O)NCCC(C)C)cc1S(=O)(=O)N1CCOCC1	0	0	0	0	89	0	0	0
O=C(Nc1ccc(S(=O)(=O)Nc2cnc3ccccc3n2)cc1)c1ccc(F)cc1	0	0	0	0	0	-	-	-
CN(C(=O)CC1C(=O)NCCN1C/C=C/c1ccccc1)C1CCOCC1 (stereo unspecified)	0	0	0	0	0	-	-	-
CCN(c1ccccc1)S(=O)(=O)c1cc(OC)ccc1OC	0	0	-	0	52	0	0	0
